This note sets out measurements from PubChem BioAssay AID540322 (Johns Hopkins Ion Channel Center, 2011).

As usually defined, the IC50 is the concentration that inhibits the measured activity by half.

Potassium channel subfamily K member 9 (Homo sapiens), sequence (Q9NPC2 whole entry, looked up): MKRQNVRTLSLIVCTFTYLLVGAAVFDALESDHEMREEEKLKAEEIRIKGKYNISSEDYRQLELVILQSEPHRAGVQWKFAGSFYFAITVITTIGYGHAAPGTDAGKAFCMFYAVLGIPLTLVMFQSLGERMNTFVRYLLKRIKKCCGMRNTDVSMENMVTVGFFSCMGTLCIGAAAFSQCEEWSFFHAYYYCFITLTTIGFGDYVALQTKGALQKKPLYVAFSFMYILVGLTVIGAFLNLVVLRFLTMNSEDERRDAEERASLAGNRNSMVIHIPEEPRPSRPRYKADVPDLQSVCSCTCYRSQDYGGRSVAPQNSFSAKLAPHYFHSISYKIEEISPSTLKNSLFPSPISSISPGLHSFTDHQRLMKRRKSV

The test has as its target Potassium channel subfamily K member 9 (Homo sapiens) (UniProt Q9NPC2). Put plainly: KCNK9 potassium channel inhibitors, SAR follow-up, HEK293 cells, thallium flux, round II (AID 540322). The following applies: HEK293-KCNK9, FluxOR thallium flux fluorescence. The method, boiled down:
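Material: HEK293 cells stably expressing the KCNK9 potassium channel; also added: K2SO4 plus Tl2SO4 stimulus (5x stock); compound dosing: multi-concentration series; timing: 90 min dye loading, 20 min compound pre-incubation, room temperature; measured by: FluxOR thallium-sensitive dye fluorescence, 110 s kinetic read post-stimulus; evaluation: IC50 from normalized fluorescence change; repeats: replicates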
In the case of `CCOc1ccccc1NC(=O)c1cccc(NC(=O)c2ccccc2OC)c1`, the half-inhibitory concentration (IC50) was 1180 nM.

Turning to `CC(C1CC2CCC1C2)n1c(-c2ccccc2Cl)n[nH]c1=S` (stereo not given), the IC50 is 470 nM.

With `Cc1cccc(C(=O)Nc2cccc(NC(=O)c3ccccc3OCC(C)C)c2)c1`, the half-inhibitory concentration (IC50) was 3390 nM.

As for `COc1ccccc1C(=O)Nc1cccc(NC(=O)c2ccccc2)c1`, the IC50 is 1740 nM.

Turning to `CCOc1cccc(NC(=O)c2cccc(NC(=O)C3CCCC3)c2)c1`, the concentration for half-maximal inhibition (IC50) is 4070 nM.

For the molecule `COc1cccc(C(=O)Nc2cccc(NC(=O)c3ccccc3)c2)c1`, the IC50 is 25900 nM.

As for `COc1cccc(-c2n[nH]c(=S)n2C(C)C2CC3CCC2C3)c1` (stereo not given), the IC50 was 210 nM.

Take `COc1ccccc1NC(=O)c1cccc(NC(=O)c2ccccc2C(F)(F)F)c1`: the concentration for half-maximal inhibition (IC50) was 1320 nM.

For the molecule `CCOc1ccccc1NC(=O)c1cccc(NC(=O)c2ccccc2OC(F)(F)F)c1`, the half-inhibitory concentration (IC50) is 800 nM.

As to `CC(C1CC2CCC1C2)n1c(-c2ccco2)n[nH]c1=S` (stereo not given), the IC50 is 320 nM.

With `CC(C1CC2CCC1C2)n1c(-c2cccc(Cl)c2)n[nH]c1=S` (stereo not given), the IC50 is 440 nM.

As to `COc1ccccc1C(=O)Nc1cccc(NC(=O)c2cccc(C)c2)c1`, the IC50 was 2720 nM.

For the molecule `CCOc1ccccc1NC(=O)c1cccc(NC(=O)C2CC2)c1`, the IC50 was 10200 nM.

In the case of `Cc1cccc(C(=O)Nc2cccc(NC(=O)c3ccccc3C(C)C)c2)c1`, the IC50 is 2390 nM.

As to `CCOc1ccccc1NC(=O)c1cccc(NC(=O)c2cccc(Cl)c2)c1`, the concentration for half-maximal inhibition (IC50) was 1840 nM.

Turning to `Cc1cccc(C(=O)Nc2cccc(NC(=O)c3ccccc3Cl)c2)c1`, the IC50 is 19800 nM.

As to `COc1ccccc1-c1n[nH]c(=S)n1C(C)C1CC2CCC1C2` (stereo not given), the half-maximal inhibitory concentration (IC50) was 840 nM.

Take `Cc1cccc(C(=O)Nc2cccc(NC(=O)c3ccccc3C(F)(F)F)c2)c1`: the IC50 is 12900 nM.

In the case of `COc1cccc(C(=O)Nc2cccc(NC(=O)c3cccc(C)c3)c2)c1`, the IC50 is 29300 nM.

For `CCOc1ccccc1NC(=O)c1cccc(NC(=O)CC2CCCCC2)c1`, the half-inhibitory concentration (IC50) was 1920 nM.

For `COc1ccccc1NC(=O)c1cccc(NC(=O)CC2CCCC2)c1`, the IC50 is 2630 nM.

In the case of `CCOc1ccccc1NC(=O)c1cccc(NC(=O)c2cccc(OC)c2)c1`, the IC50 is 2330 nM.

For `COc1ccccc1NC(=O)c1cccc(NC(=O)c2ccccc2)c1`, the IC50 is 1410 nM.

As to `COc1ccc(-c2n[nH]c(=S)n2C(C)C2CC3CCC2C3)cc1` (stereo not given), the IC50 was 1730 nM.

`COc1ccccc1NC(=O)c1cccc(NC(=O)c2ccccc2OC)c1`: the half-maximal inhibitory concentration (IC50) was 3020 nM.

Consider `COc1ccccc1C(=O)Nc1cccc(NC(=O)c2ccccc2OC)c1`, for which the IC50 was 3620 nM.

Consider `O=C(Nc1ccccc1Cl)c1cccc(NC(=O)C2CCCC2)c1`, for which the IC50 is 5780 nM.

Turning to `CC(C1CC2CCC1C2)n1c(-c2ccoc2)n[nH]c1=S` (stereo not given), the IC50 is 4250 nM.

As to `CCOc1ccccc1NC(=O)c1cccc(NC(=O)C(C)(C)C)c1`, the IC50 was 30600 nM.

For `Cc1cccc(C(=O)Nc2cccc(NC(=O)c3cccc(C)c3)c2)c1`, the IC50 is 990 nM.

In the case of `CCOc1ccccc1NC(=O)c1cccc(NC(=O)c2ccccc2C)c1`, the 50% inhibitory concentration (IC50) is 4290 nM.

`O=C(Nc1cccc(NC(=O)C2CCCCC2)c1)c1ccccc1`: the IC50 is 8000 nM.

As for `Cc1cccc(C(=O)Nc2cccc(NC(=O)c3ccccc3OC(F)(F)F)c2)c1`, the IC50 was 1050 nM.

On to `CC(C1CC2CCC1C2)n1c(-c2ccccc2)n[nH]c1=S` (stereo not given), for which the IC50 was 520 nM.

Regarding `Cc1cccc(C(=O)Nc2cccc(NC(=O)c3ccccc3C)c2)c1`, the IC50 was 940 nM.

With `CC(C1CC2CCC1C2)n1c(-c2ccsc2)n[nH]c1=S` (stereo not given), the 50% inhibitory concentration (IC50) is 1000 nM.

Take `CCOc1ccccc1NC(=O)c1cccc(NC(=O)c2ccc(C)cc2)c1`: the IC50 is 14700 nM.

`COc1ccccc1C(=O)Nc1cccc(NC(=O)c2ccccc2OC(F)(F)F)c1`: the IC50 is 1170 nM.

On to `CCOc1ccccc1NC(=O)c1cccc(NC(=O)C2CCCCC2)c1`, for which the half-inhibitory concentration (IC50) is 1300 nM.

As for `CCOc1ccccc1C(=O)Nc1cccc(NC(=O)c2ccccc2C(F)(F)F)c1`, the IC50 was 1040 nM.

With `COc1cccc(OC)c1C(=O)Nc1cccc(NC(=O)c2cccc(C)c2)c1`, the IC50 was 19200 nM.

As for `Cc1cccc(C(=O)Nc2cccc(NC(=O)c3cccc(Cl)c3)c2)c1`, the IC50 was 13400 nM.

As for `COc1ccccc1C(=O)Nc1cccc(NC(=O)c2ccccc2C(C)C)c1`, the IC50 is 740 nM.

In the case of `CCOc1ccccc1NC(=O)c1cccc(NC(=O)c2ccccc2C(F)(F)F)c1`, the IC50 was 320 nM.

Take `CCOc1ccccc1NC(=O)c1cccc(NC(=O)C2CCCC2)c1`: the IC50 was 1840 nM.

Regarding `Cc1cccc(C(=O)Nc2cccc(NC(=O)c3ccccc3)c2)c1`, the IC50 was 1820 nM.

On to `CCOc1ccccc1NC(=O)c1cccc(NC(=O)CC2CCCC2)c1`, for which the IC50 was 4170 nM.

With `COc1ccccc1C(=O)Nc1cccc(NC(=O)c2ccccc2C)c1`, the IC50 is 3490 nM.

`CCOc1ccccc1C(=O)Nc1cccc(NC(=O)C2CCCC2)c1`: the IC50 is 1110 nM.

Turning to `CCOc1ccccc1NC(=O)c1cccc(NC(=O)c2cccc(C)c2)c1`, the IC50 was 290 nM.

For `O=C(Nc1cccc(NC(=O)c2ccccn2)c1)c1ccccc1`, the IC50 is 5370 nM.

Consider `Cc1cccc(C(=O)Nc2cccc(NC(=O)c3cccs3)c2)c1`, for which the IC50 is 6850 nM.

As to `COc1ccccc1NC(=O)c1cccc(NC(=O)C2CCCC2)c1`, the 50% inhibitory concentration (IC50) is 1550 nM.

Take `CCOc1ccccc1NC(=O)c1cccc(NC(=O)c2ccccc2Cl)c1`: the IC50 was 2630 nM.

Regarding `O=C(Nc1cccc(NC(=O)c2ccccc2C(F)(F)F)c1)c1ccccc1`, the IC50 is 7210 nM.

On to `Cc1cccc(C(=O)Nc2cccc(NC(=O)C3CCCCC3)c2)c1`, for which the IC50 was 11900 nM.

In the case of `CCOc1ccccc1NC(=O)c1cccc(NC(=O)c2cccc(C(F)(F)F)c2)c1`, the half-inhibitory concentration (IC50) is 1380 nM.

On to `CCOc1ccccc1NC(=O)c1cccc(NC(=O)c2ccccc2)c1`, for which the IC50 is 1430 nM.

As for `CCOc1ccccc1C(=O)Nc1cccc(NC(=O)c2ccccc2OC)c1`, the IC50 was 1980 nM.

As to `Cc1ccccc1-c1n[nH]c(=S)n1C(C)C1CC2CCC1C2` (stereo not given), the concentration for half-maximal inhibition (IC50) was 720 nM.

In the case of `CCOc1ccccc1C(=O)Nc1cccc(NC(=O)c2cccc(C)c2)c1`, the IC50 was 570 nM.

As to `COc1ccccc1NC(=O)c1cccc(NC(=O)C2CCCCC2)c1`, the IC50 was 2160 nM.

As to `Cc1cccc(C(=O)Nc2cccc(NC(=O)c3ccco3)c2)c1`, the IC50 was 1670 nM.

Regarding `Cc1ccccc1C(=O)Nc1cccc(NC(=O)c2ccccc2)c1`, the IC50 is 6480 nM.

Take `CC(C1CC2CCC1C2)n1c(C2CCOC2)n[nH]c1=S` (stereo not given): the 50% inhibitory concentration (IC50) is 10300 nM.
